The source of these data is ChEMBL document CHEMBL3112579, “Inhibition of 5-oxo-6,8,11,14-eicosatetraenoic acid-induced activation of neutrophils and eosinophils by novel indole OXE receptor antagonists” (J Med Chem, 2014).

Molecules are shown by their SMILES. The source made the active and inactive calls. The calls are words filed in the database; no cut-off is given here.

Data set [1] addresses T1, Oxoeicosanoid receptor 1 (Homo sapiens, UniProt Q8TDS5). The experiment in a line: Antagonist activity at OXE receptor (unknown origin) expressed in indo-1 loaded neutrophils assessed as inhibition of 5-oxo-ETE-induced calcium mobilization incubated for 2 mins prior to 5-oxo-ETE induction by spectrofluorometric analysis. Format: functional. On the technique in general: Calcium flux is commonly read through the fluorescence of an indicator in the cells.

Data set [2] concerns the target T1, Oxoeicosanoid receptor 1. The experiment in a line: Antagonist activity at OXE receptor in human neutrophils assessed as inhibition of 5-oxo-ETE-induced calcium mobilization by spectrofluorometric analysis. Format: functional. The essentials: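 Indo-1 AM-loaded human neutrophils (dextran, Ficoll, hypotonic lysis) in PBS with Ca++ 1.8 mM and Mg++ 1 mM, stirred at 37 °C, ex 331/em 410 nm. Vehicle (DMSO) or antagonist at varied concentrations, then 5-oxo-ETE (final 10 nM) 2 min later, then digitonin (0.1%) 1 min later for maximal signal. IC50s are means ± SE of per-experiment IC50 values.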

The next data set deals with Rattus norvegicus. The experiment in a line: Drug metabolism in […] in presence of NADPH. Format: ADME.
A short description of data set [3]: Drug metabolism in Sprague-Dawley rat liver homogenates at 20 uM after 60 mins by reversed-phase HPLC analysis in presence of NADPH. The data set is classed as ADME, tissue-based. As to conditions: read-out: Drug metabolism. The essentials:
(§1)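 Male Sprague-Dawley rat liver homogenized in 0.25 M sucrose and spun at 600 × g for 10 min. Supernatant (0.8 ml) combined with phosphate buffer pH 7.4 (final 50 mM) and NADPH (final 1 mM). Compound (20 μM) incubated 60 min at 37 °C, stopped with ice-cold MeOH. Products analysed by reversed-phase HPLC with UV detection.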

Data set [4] relates to Liver. The experiment in a line: Drug metabolism in Sprague-Dawley rat liver homogenates assessed as metabolite retention time at 20 uM by reversed-phase HPLC analysis. The data set is classed as ADME, tissue-based. As to conditions: tissue homogenate. The essentials:
as §1

Data set [5] concerns Liver. In words: Drug metabolism in Sprague-Dawley rat liver homogenates in presence of ATP, CoA, L-carnitine, NAD+. Format: ADME, tissue-based. To be noted: tissue homogenate.
Data set [6] has as its target T1, Oxoeicosanoid receptor 1. In words: Potency index, ratio of compound activity to Gue1654 activity for antagonism of OXE receptor (unknown origin) expressed in anti-CD49d-labeled neutrophils assessed as inhibition of 5-oxo-ETE-induced F-actin polymerization.
For data set [7], the target named is T1, Oxoeicosanoid receptor 1. In words: Potency index, ratio of compound activity to Gue1654 activity for antagonism of OXE receptor (unknown origin) expressed in anti-CD49d-labeled eosinophils assessed as inhibition of 5-oxo-ETE-induced F-actin polymerization.
Data set [8] concerns the target T1, Oxoeicosanoid receptor 1. In words: Antagonist activity at OXE receptor (unknown origin) expressed in anti-CD49d-labeled neutrophils assessed as inhibition of 5-oxo-ETE-induced F-actin polymerization preincubated for 5 mins followed by 5-oxo-ETE induction measured after 20 secs by flow cytometric analysis. Put shortly:
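Unfractionated human leukocytes (dextran sedimentation, hypotonic lysis) stained 30 min on ice with APC-anti-CD49d, 5.5×10^6 cells/ml in PBS with Ca++/Mg++. Preincubated 5 min at 37 °C with vehicle or inhibitor, then 5-oxo-ETE (final 10 nM) for 20 s. Fixed in formaldehyde (final 8.5%), permeabilized with lysophosphatidylcholine, NBD-phalloidin (final 0.3 μM) overnight at 4 °C, flow cytometry. Eosinophils gated as high side scatter/high CD49d, neutrophils as high side scatter/low CD49d.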
(In general: Flow cytometry measures light scatter and fluorescence of single cells or particles in a stream.)

The target in data set [9] is T1, Oxoeicosanoid receptor 1. The experiment in a line: Antagonist activity at OXE receptor (unknown origin) expressed in anti-CD49d-labeled eosinophils assessed as inhibition of 5-oxo-ETE-induced F-actin polymerization preincubated for 5 mins followed by 5-oxo-ETE induction measured after 20 secs by flow cytometric analysis. Put shortly:
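Unfractionated human leukocytes (dextran sedimentation, hypotonic lysis) stained 30 min on ice with APC-anti-CD49d, 5.5×10^6 cells/ml in PBS with Ca++/Mg++. Preincubated 5 min at 37 °C with vehicle or inhibitor, then 5-oxo-ETE (final 10 nM) for 20 s. Eosinophils gated as high side scatter/high CD49d, neutrophils as high side scatter/low CD49d.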

For a further data set, the species on record is Homo sapiens. In words: Antagonist activity at interleukin-8 receptor (unknown origin) expressed in indo-1 loaded neutrophils assessed as inhibition of IL-8-induced calcium mobilization by spectrofluorometric analysis. Put shortly:
(§2)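 Human blood neutrophils (dextran sedimentation, Ficoll, hypotonic lysis) loaded with indo-1 AM. Ca++ 1.8 mM and Mg++ 1 mM added to the cuvette. Read at 37 °C with stirring, ex 331/em 410 nm. Vehicle or antagonist (10 μM) added, 5-oxo-ETE (10 nM) 2 min later, second agonist (LTB4, PAF, fMLP or IL-8) after a further 2 min, digitonin (0.1%) 1 min later for maximal fluorescence. Two independent experiments.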

Data set [10] addresses T2, fMet-Leu-Phe receptor (Homo sapiens) (UniProt P21462).
T2 sequence (whole entry): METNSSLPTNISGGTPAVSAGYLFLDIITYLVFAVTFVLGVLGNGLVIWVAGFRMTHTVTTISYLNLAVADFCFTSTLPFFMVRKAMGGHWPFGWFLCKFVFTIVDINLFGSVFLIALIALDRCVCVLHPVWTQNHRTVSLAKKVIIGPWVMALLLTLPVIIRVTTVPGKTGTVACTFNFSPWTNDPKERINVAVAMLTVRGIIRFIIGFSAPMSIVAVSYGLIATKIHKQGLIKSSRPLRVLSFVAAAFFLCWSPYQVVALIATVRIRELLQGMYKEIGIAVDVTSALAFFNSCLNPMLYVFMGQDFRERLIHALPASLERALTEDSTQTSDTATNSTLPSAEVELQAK
In words: Antagonist activity at FPR1 receptor (unknown origin) expressed in indo-1 loaded neutrophils assessed as inhibition of fMLP-induced calcium mobilization at 10 uM by spectrofluorometric analysis. Format: functional. Put shortly: as §2

Data set [11] deals with Platelet-activating factor receptor (Homo sapiens) (UniProt P25105). In words: Antagonist activity at PAF receptor (unknown origin) expressed in indo-1 loaded neutrophils assessed as inhibition of PAF-induced calcium mobilization at 10 uM by spectrofluorometric analysis. The data set is classed as functional. Put shortly:
as §2

Data set [12] addresses Leukotriene B4 receptor 1 (Homo sapiens) (UniProt Q15722). In words: Antagonist activity at LTB4 receptor (unknown origin) expressed in indo-1 loaded neutrophils assessed as inhibition of LTB4-induced calcium mobilization at 10 uM by spectrofluorometric analysis. Format: functional. The essentials:
as §2

The test system of data set [13] is Liver. The experiment in a line: Drug metabolism in Sprague-Dawley rat liver homogenates assessed as retention time of unmetabolized compound at 20 uM by reversed-phase HPLC analysis. The data set is classed as ADME, tissue-based. To be noted: tissue homogenate. Put shortly: as §1

T1 sequence (Q8TDS5 whole entry): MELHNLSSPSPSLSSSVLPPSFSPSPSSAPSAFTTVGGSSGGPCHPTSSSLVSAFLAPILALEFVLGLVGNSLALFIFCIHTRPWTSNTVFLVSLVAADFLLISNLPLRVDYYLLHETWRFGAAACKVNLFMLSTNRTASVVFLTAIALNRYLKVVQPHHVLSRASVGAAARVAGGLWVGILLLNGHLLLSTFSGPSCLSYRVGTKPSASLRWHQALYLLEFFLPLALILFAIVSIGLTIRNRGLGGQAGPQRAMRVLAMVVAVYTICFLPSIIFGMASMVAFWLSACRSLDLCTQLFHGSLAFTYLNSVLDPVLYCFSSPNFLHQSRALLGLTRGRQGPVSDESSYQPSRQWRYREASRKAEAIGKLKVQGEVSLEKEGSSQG
Platelet-activating factor receptor (Homo sapiens), sequence (P25105 whole entry): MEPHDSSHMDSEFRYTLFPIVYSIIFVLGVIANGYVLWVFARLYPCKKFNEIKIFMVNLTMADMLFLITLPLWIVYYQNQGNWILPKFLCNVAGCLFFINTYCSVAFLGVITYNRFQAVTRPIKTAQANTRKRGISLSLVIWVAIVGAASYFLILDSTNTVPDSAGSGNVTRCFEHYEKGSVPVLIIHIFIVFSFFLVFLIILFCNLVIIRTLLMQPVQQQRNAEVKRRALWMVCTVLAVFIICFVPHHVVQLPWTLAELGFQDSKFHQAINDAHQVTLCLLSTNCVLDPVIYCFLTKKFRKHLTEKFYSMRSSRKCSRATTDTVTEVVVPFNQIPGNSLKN
Leukotriene B4 receptor 1 (Homo sapiens), sequence (Q15722 whole entry): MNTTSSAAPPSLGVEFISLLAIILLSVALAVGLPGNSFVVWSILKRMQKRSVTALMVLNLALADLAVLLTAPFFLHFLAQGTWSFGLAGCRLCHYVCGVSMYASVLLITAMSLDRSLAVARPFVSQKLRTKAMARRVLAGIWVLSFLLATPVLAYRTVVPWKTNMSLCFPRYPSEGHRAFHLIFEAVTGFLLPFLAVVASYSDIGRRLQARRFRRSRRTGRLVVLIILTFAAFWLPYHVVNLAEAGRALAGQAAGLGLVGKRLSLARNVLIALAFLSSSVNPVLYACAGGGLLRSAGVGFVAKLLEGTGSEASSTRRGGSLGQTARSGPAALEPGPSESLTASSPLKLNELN

By inhibition is commonly meant the percentage by which the read-out fell short of the control. Regarding `CCCCCCn1cc(C(=O)CCCC(=O)O)c2ccccc21`, the inhibition entry at Oxoeicosanoid receptor 1 [1] is “Active”.
Still for that read-out and setting: with `CCCCCCc1cccc2ccn(C(=O)CCCC(=O)O)c12` the entry was “Active”.
Broadly, the IC50 is the midpoint of a concentration-inhibition curve. `O=C(O)CCCC(=O)n1ccc2ccccc21`: on Oxoeicosanoid receptor 1 [1], the IC50 was over 30000 nM.
Same read-out and setting: for `CCCCCCc1cc2ccccc2n1C(=O)CCCC(=O)O` the value was 1130 nM; for `CCCCCc1cc2ccccc2n1C(=O)CCCC(=O)O`, 2150 nM; for `CCCCCCc1c(C(=O)CCCC(=O)O)c2ccccc2n1C`, 6060 nM.
For `CCCCCCc1nc2ccccc2cc1C(=O)CCCC(=O)O`, the IC50 on Oxoeicosanoid receptor 1 [1] was over 30000 nM.
Regarding `CCCCCCc1c(C(=O)CC(C)CC(=O)O)c2ccc(Cl)cc2n1C` (centres undefined), at Oxoeicosanoid receptor 1 [1], the IC50 was 81 nM.
Still for that read-out and setting: for `CCCCCCc1cc2ccccc2n1C(=O)CC(C)(C)CC(=O)O` the value was 11000 nM.
Still for that read-out and setting: for `CCCCCCc1cc2ccccc2n1C(=O)CC1(CC(=O)O)CC1` the value was 1630 nM; for `CCCCCCCCC/C=C\c1cc2ccccc2n1C(=O)CCCC(=O)O`, 550 nM; for `CCCCCCc1c(C)c2ccccc2n1C(=O)CC(C)CC(=O)O` (centres undefined), 136 nM.
On the same count and under the same terms, for `CCCCc1cc2ccccc2n1C(=O)CCCC(=O)O` the value was 13700 nM; for `CCCCCCc1cc2ccc(OC)cc2n1C(=O)CC(C)CC(=O)O` (centres undefined), 323 nM.
For `CCCCC/C=C\C[C@H](O)/C=C/C=C/C=C/C(=O)CCCC(=O)O`, the IC50 on Oxoeicosanoid receptor 1 [2] worked out at 2500 nM.
As for `CCCCCCc1cc2cc(Cl)ccc2n1C(=O)CC(C)CC(=O)O` (centres undefined), the IC50 at Oxoeicosanoid receptor 1 [1] is 141 nM.
On the same count and under the same terms, for `CCCCCCc1cc2ccccc2n1C(=O)CCC(=O)O` the value was over 30000 nM.
Same read-out and setting: for `CCCCCCc1cc2cc(Br)ccc2n1C(=O)CC(C)CC(=O)O` (centres undefined) the value was 638 nM.
As for `CCCCC/C=C\C[C@H](O)/C=C/C=C\C=C\C(=O)CCCC(=O)O`, on Oxoeicosanoid receptor 1 [2], the IC50 was 500 nM.
With `CCCCCCCc1cc2ccccc2n1C(=O)CCCC(=O)O`, the IC50 at Oxoeicosanoid receptor 1 [1] stood at 750 nM.
With `CCCCCCc1c(C(=O)CC(C)CC(=O)O)c2cc(Cl)ccc2n1C` (racemic), the Drug metabolism result in the data set with Rattus norvegicus is “Active”; in the data set on Liver [5], “Not Active”. Also, the metabolised at 1 h, 20 µM in data set [3] worked out at 2%. Besides, in the data set on Liver [4], the Retention_time was 14.1 min. In addition, the Ratio on Oxoeicosanoid receptor 1 [6] and on Oxoeicosanoid receptor 1 [7] was 10 each time. Further, the inhibition entry on Oxoeicosanoid receptor 1 [8] is “Active”. Moreover, on Oxoeicosanoid receptor 1 [9], the IC50 was found to be 33 nM. In addition, the inhibition result (in the data set listed under Homo sapiens; in data set [10]; in data set [11]; in [12]) was “inactive” in each case.
`CCCCCCCCc1cc2ccccc2n1C(=O)CCCC(=O)O`: the IC50 at Oxoeicosanoid receptor 1 [1] was 570 nM.
In the case of `CCCCCCc1[nH]c2ccccc2c1C(=O)CCCC(=O)O`, at Oxoeicosanoid receptor 1 [1], the IC50 turned out to be 9750 nM and the inhibition was 50%.
With `CCCCCCc1cn(C(=O)CCCC(=O)O)c2ccccc12`, the inhibition result at Oxoeicosanoid receptor 1 [1] is “Active”.
Take `CCCCCCCCCCCc1cc2ccccc2n1C(=O)CCCC(=O)O`: on Oxoeicosanoid receptor 1 [1], the IC50 is 700 nM.
Turning to `CCCC/C=C/c1cc2ccccc2n1C(=O)CCCC(=O)O`, the IC50 at Oxoeicosanoid receptor 1 [1] is 4030 nM.
Consider `CCCCCCc1ccc2ccn(C(=O)CCCC(=O)O)c2c1`, for which, on Oxoeicosanoid receptor 1 [1], the inhibition entry is “Active”.
Take `CCCCCCc1c(C(=O)CC(C)CC(=O)O)c2cc(Br)ccc2n1C` (centres undefined): on Oxoeicosanoid receptor 1 [1], the IC50 came out at 26 nM.
Consider `CCCCCCc1ccc2c(ccn2C(=O)CCCC(=O)O)c1`, for which the inhibition result at Oxoeicosanoid receptor 1 [1] is “Active”.
As for `CCCCCCc1c(C(=O)CC(C)CC(=O)O)c2ccccc2n1C` (centres undefined), the IC50 on Oxoeicosanoid receptor 1 [1] worked out at 314 nM.
Regarding `CCCCCCc1cc2ccc(Cl)cc2n1C(=O)CC(C)CC(=O)O` (racemic), the Retention_time in the data set on Liver [13] worked out at 30.2 min; in the data set with Liver [4], 18.2 min. The Drug metabolism result in the data set with Rattus norvegicus is listed as “Active”; in the data set with Liver [5], “Not Active”. Besides, in [3], the metabolised at 1 h, 20 µM was 12%. Further, the inhibition result at Oxoeicosanoid receptor 1 [8] is “Active”. The inhibition entry (in the data set filed under Homo sapiens; in data set [10]; in data set [11]; in data set [12]) was “inactive” throughout.
Consider `CCCCCCc1c(C(=O)CCCC(=O)O)c2cc(Cl)ccc2n1C`, for which, on Oxoeicosanoid receptor 1 [1], the IC50 is 566 nM.
For the compound `CCCCCCc1cc2ccc(Br)cc2n1C(=O)CC(C)CC(=O)O` (centres undefined), the IC50 on Oxoeicosanoid receptor 1 [1] came out at 30 nM.
